Legend:
Type in all cases: biochemical
HePTP = biological target: T1, HePTP (Homo sapiens, UniProt P35236); test: Dose-response OMFP phosphatase assay, HePTP
T1 sequence (P35236 1-360): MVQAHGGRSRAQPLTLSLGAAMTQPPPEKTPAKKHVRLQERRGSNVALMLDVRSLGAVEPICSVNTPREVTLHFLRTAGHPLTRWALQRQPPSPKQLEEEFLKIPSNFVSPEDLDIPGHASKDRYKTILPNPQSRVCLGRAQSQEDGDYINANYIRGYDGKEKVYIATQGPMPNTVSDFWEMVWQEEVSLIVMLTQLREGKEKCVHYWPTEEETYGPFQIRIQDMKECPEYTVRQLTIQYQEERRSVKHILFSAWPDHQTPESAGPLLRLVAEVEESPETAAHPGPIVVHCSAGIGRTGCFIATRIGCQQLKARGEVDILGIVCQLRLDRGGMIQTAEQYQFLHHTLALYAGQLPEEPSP

MKP-3 = biological target: T2, MKP-3 (Homo sapiens, UniProt Q16828); test: Dose-response OMFP phosphatase assay, MKP-3; conditions: read-out: IC50 MKP-3; OMFP substrate
T2 sequence (Q16828 1-381): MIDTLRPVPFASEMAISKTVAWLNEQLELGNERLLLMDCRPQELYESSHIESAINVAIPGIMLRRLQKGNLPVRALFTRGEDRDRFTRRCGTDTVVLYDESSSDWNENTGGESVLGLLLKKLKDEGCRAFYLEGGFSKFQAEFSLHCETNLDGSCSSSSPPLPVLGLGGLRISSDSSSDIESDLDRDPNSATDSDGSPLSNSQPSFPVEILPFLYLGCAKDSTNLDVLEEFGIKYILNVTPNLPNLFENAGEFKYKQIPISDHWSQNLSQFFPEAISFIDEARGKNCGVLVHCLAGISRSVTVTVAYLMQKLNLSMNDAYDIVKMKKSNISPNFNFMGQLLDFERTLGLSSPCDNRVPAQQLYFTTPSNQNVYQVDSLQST

PTP1B = biological target: T3, PTP1B (Homo sapiens, UniProt P18031); test: Dose-response OMFP phosphatase assay, PTP1B; conditions: read-out: IC50 PTP1B; OMFP substrate
T3 sequence (P18031 1-435): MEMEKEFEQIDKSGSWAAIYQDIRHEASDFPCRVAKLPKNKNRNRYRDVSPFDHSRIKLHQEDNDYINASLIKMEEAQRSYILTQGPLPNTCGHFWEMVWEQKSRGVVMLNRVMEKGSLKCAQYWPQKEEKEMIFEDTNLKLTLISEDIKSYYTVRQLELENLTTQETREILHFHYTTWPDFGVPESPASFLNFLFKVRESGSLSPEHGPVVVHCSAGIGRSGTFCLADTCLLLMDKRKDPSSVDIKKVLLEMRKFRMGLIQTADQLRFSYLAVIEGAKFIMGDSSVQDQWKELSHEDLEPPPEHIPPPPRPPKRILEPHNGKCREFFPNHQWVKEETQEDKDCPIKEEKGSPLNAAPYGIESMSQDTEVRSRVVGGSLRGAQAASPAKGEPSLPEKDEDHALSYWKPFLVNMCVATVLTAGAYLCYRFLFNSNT

LYP = biological target: T4, LYP (Homo sapiens, UniProt Q9Y2R2); test: Dose-response OMFP phosphatase assay, LYP; conditions: read-out: IC50 LYP; OMFP substrate
T4 sequence (Q9Y2R2 1-807): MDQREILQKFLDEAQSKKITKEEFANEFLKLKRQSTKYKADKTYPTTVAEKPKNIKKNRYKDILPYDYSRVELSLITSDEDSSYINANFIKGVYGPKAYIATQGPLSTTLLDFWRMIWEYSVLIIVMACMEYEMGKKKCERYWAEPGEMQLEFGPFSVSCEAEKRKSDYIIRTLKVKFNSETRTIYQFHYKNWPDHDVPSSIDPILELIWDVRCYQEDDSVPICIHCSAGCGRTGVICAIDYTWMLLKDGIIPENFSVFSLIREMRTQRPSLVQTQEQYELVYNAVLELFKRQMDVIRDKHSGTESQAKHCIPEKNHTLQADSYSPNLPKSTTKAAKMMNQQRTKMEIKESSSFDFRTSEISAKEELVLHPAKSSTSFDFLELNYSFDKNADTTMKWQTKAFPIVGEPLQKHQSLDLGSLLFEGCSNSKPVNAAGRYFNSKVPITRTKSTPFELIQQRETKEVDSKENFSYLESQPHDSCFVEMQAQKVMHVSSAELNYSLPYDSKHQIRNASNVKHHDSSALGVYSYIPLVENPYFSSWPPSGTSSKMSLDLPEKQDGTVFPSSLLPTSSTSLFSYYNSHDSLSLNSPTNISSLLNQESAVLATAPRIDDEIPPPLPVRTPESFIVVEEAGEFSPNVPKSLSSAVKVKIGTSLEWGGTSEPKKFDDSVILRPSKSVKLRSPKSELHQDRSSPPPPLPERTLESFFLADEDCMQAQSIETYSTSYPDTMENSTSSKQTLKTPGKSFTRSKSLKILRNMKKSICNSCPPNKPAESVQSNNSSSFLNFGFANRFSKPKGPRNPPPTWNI

SHP2 = biological target: T5, SHP2 (Homo sapiens, UniProt Q06124); test: Dose-response OMFP phosphatase assay, SHP2; conditions: read-out: IC50 SHP2; OMFP substrate
T5 sequence (Q06124 1-593): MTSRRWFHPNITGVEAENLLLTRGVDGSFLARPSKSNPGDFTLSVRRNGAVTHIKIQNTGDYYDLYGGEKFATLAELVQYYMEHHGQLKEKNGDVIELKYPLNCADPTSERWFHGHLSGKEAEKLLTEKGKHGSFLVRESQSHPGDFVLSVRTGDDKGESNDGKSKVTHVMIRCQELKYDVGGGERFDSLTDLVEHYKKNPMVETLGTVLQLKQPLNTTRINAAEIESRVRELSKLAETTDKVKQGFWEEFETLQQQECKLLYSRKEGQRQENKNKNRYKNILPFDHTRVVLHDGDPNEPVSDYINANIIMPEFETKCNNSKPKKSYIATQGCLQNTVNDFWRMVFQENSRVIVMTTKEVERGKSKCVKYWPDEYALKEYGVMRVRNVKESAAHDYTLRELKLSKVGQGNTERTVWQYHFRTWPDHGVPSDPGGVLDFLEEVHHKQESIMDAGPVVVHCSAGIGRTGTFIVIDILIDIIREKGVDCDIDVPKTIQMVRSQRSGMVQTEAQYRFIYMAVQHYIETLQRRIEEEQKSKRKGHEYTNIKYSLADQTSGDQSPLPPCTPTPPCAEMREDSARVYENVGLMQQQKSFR
Method in brief: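 Ten-point 2-fold dilution series of test compound prepared in DMSO. Fluorescence (ex 485/em 528 nm) read in kinetic mode over 10 min; progress-curve slopes taken as activity. IC50 by nonlinear regression (sigmoidal, variable slope).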

O=C(O)c1ccccc1-c1ccc(/C=c2\sc3nc4cc(Br)cnc4n3c2=O)o1 [Compound 1]
time-dependent inhibition of HePTP (progress curves) (HePTP; progress curves linear over 98 min at different concentrations): no time-dependent inhibition | IC50 (HePTP; read-out: IC50 HePTP, OMFP substrate): 210 nM | IC50 (MKP-3): 5200 nM | IC50 (PTP1B): 1700 nM | IC50 (LYP): 1900 nM | IC50 (SHP2): 1100 nM

Source: publication PMC3288537 (ACS Chemical Biology, 2011)
